# Data: ChEMBL document CHEMBL1649165, “Activity profile in vitro of micafungin against Spanish clinical isolates of common and emerging species of yeasts and molds” (2009)
# What was measured:
# Format in all cases: functional
# [1] = tested on: Candida tropicalis; assay: Antimicrobial activity against Candida tropicalis by broth microdilution method
# How it was run: (§1)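 Clinical isolates from human patients, tested by broth microdilution using the AFST-EUCAST reference procedure for fermentative yeasts. The MIC was read per that reference method.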
# [2] = tested on: Nakaseomyces glabratus; assay: Antimicrobial activity against Candida glabrata by broth microdilution method; how it was run: as §1
# [3] = tested on: Pichia kudriavzevii; assay: Antimicrobial activity against Candida krusei by broth microdilution method; how it was run: as §1
# [4] = tested on: Clavispora lusitaniae; assay: Antimicrobial activity against Candida lusitaniae by broth microdilution method; how it was run: as §1
# [5] = tested on: Diutina rugosa; assay: Antimicrobial activity against Candida rugosa by broth microdilution method; how it was run: as §1
# [6] = tested on: Debaryomyces hansenii; assay: Antimicrobial activity against Candida famata by broth microdilution method; how it was run: as §1
# [7] = tested on: [Candida] inconspicua; assay: Antimicrobial activity against Candida inconspicua by broth microdilution method; details: Pichia inconspicua; how it was run: as §1
# [8] = tested on: [Candida] zeylanoides; assay: Antimicrobial activity against Candida zeylanoides by broth microdilution method; details: Dujonia zeylanoides; how it was run: as §1
# [9] = tested on: Magnusiomyces capitatus; assay: Antimicrobial activity against Dipodascus capitatus by broth microdilution method
# [10] = tested on: Yarrowia lipolytica; assay: Antimicrobial activity against Yarrowia lipolytica by broth microdilution method
# [11] = tested on: Geotrichum candidum; assay: Antimicrobial activity against Galactomyces geotrichum by broth microdilution method
# [12] = tested on: Cryptococcus deneoformans; assay: Antimicrobial activity against Cryptococcus neoformans var. neoformans by broth microdilution method
# How it was run: (§2)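 Clinical isolates of nonfermentative yeasts, tested by broth microdilution following EUCAST recommendations. The only change from that method was a minor modification to improve growth.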
# [13] = tested on: Trichosporon inkin; assay: Antimicrobial activity against Trichosporon inkin by broth microdilution method
# How it was run: (§3)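 Nonfermentative yeast clinical isolates (Rhodotorula, Trichosporon) tested by broth microdilution. The EUCAST yeast recommendations were followed strictly, with one minor modification to improve growth. MIC was read as the endpoint.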
# [14] = tested on: Trichosporon ovoides; assay: Antimicrobial activity against Trichosporon ovoides by broth microdilution method; how it was run: as §3
# [15] = tested on: Naganishia albida; assay: Antimicrobial activity against Cryptococcus albidus by broth microdilution method; how it was run: as §2
# [16] = tested on: Ustilago; assay: Antimicrobial activity against Ustilago spp by broth microdilution method
# [17] = tested on: Papiliotrema laurentii; assay: Antimicrobial activity against Cryptococcus laurentii by broth microdilution method; how it was run: as §2
# [18] = tested on: Trichosporon; assay: Antimicrobial activity against Trichosporon spp. by broth microdilution method; how it was run: as §3
# [19] = tested on: Aspergillus flavus; assay: Antimicrobial activity against Aspergillus flavus by broth microdilution method
# How it was run: (§4)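 Clinical mould isolates, tested by broth microdilution using the AFST-EUCAST reference method for filamentous fungi. For echinocandins, the endpoint was the minimum effective concentration: the lowest drug concentration giving aberrant hyphal growth, read with an inverted microscope.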
# [20] = tested on: Aspergillus niger; assay: Antimicrobial activity against Aspergillus niger by broth microdilution method; how it was run: as §4
# [21] = tested on: Aspergillus nidulans; assay: Antimicrobial activity against Aspergillus nidulans by broth microdilution method; how it was run: as §4
# [22] = tested on: Aspergillus sydowii; assay: Antimicrobial activity against Aspergillus sydowii by broth microdilution method; how it was run: as §4
# [23] = tested on: Aspergillus versicolor; assay: Antimicrobial activity against Aspergillus versicolor by broth microdilution method; how it was run: as §4
# [24] = tested on: Aspergillus ochraceus; assay: Antimicrobial activity against Aspergillus ochraceus by broth microdilution method; how it was run: as §4
# [25] = tested on: Aspergillus glaucus; assay: Antimicrobial activity against Aspergillus glaucus by broth microdilution method; how it was run: as §4
# [26] = tested on: Aspergillus; assay: Antimicrobial activity against Aspergillus spp. by broth microdilution method; how it was run: as §4
# [27] = tested on: Penicillium; assay: Antimicrobial activity against Penicillium spp. by broth microdilution method
# How it was run: (§5)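 Filamentous fungus clinical isolates tested by the AFST-EUCAST reference broth microdilution method for moulds. For echinocandins, the endpoint was the minimum effective concentration: the lowest drug concentration giving aberrant hyphal growth, read with an inverted microscope.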
# [28] = tested on: Fusarium solani; assay: Antimicrobial activity against Fusarium solani by broth microdilution method; how it was run: as §5
# [29] = tested on: Acremonium sp.; assay: Antimicrobial activity against Acremonium sp.by broth microdilution method; how it was run: as §4
# [30] = tested on: Trichoderma; assay: Antimicrobial activity against Trichoderma spp. by broth microdilution method; how it was run: as §5
# [31] = tested on: Phialemonium curvatum; assay: Antimicrobial activity against Phialemonium curvatum by broth microdilution method; details: Thyridium curvatum; how it was run: as §5
# [32] = tested on: Fusarium equiseti; assay: Antimicrobial activity against Fusarium equiseti by broth microdilution method; how it was run: as §4
# [33] = tested on: Coprinellus domesticus; assay: Antimicrobial activity against Hormographiella verticillata by broth microdilution method; how it was run: as §5
# [34] = tested on: Aureobasidium pullulans; assay: Antimicrobial activity against Aureobasidium pullulans by broth microdilution method
# [35] = tested on: Hortaea werneckii; assay: Antimicrobial activity against Hortaea werneckii by broth microdilution method
# [36] = tested on: Lichtheimia corymbifera; assay: Antimicrobial activity against Mycocladus corymbiferus by broth microdilution method; how it was run: as §5
# [37] = tested on: Rhizopus arrhizus; assay: Antimicrobial activity against Rhizopus oryzae by broth microdilution method; how it was run: as §5
# [38] = tested on: Mucor; assay: Antimicrobial activity against Mucor spp.by broth microdilution method; how it was run: as §5
# [39] = tested on: Saksenaea vasiformis; assay: Antimicrobial activity against Saksenaea vasiformis by broth microdilution method; how it was run: as §5
# [40] = tested on: Exophiala jeanselmei; assay: Antimicrobial activity against Exophiala jeanselmei by broth microdilution method
smiles,measurement,setting,value
CC[C@H](C)C[C@H](C)CCCCCCCCC(=O)N[C@H]1C[C@@H](O)[C@@H](NCCN)NC(=O)[C@@H]2[C@@H](O)CCN2C(=O)[C@H]([C@H](O)CCN)NC(=O)[C@H]([C@H](O)[C@@H](O)c2ccc(O)cc2)NC(=O)[C@@H]2C[C@@H](O)CN2C(=O)[C@H]([C@@H](C)O)NC1=O [CASPOFUNGIN],MIC50,[1],0.12 µg/mL
same,MIC90,[1],0.25 µg/mL
same,MIC50,[2],0.12 µg/mL
same,MIC90,[2],0.25 µg/mL
same,MIC50,[3],0.25 µg/mL
same,MIC90,[3],0.5 µg/mL
same,MIC50,[4],0.5 µg/mL
same,MIC90,[4],1 µg/mL
same,MIC50,[5],0.06 µg/mL
same,MIC90,[5],0.5 µg/mL
same,MIC50,[6],0.06 µg/mL
same,MIC90,[6],0.5 µg/mL
same,MIC50,[7],0.06 µg/mL
same,MIC90,[7],0.5 µg/mL
same,MIC50,[8],0.06 µg/mL
same,MIC90,[8],0.5 µg/mL
same,MIC50,[9],> 16 µg/mL
same,MIC90,[9],> 16 µg/mL
same,MIC50,[10],0.5 µg/mL
same,MIC90,[10],1 µg/mL
same,MIC50,[11],> 16 µg/mL
same,MIC90,[11],> 16 µg/mL
same,MIC50,[12],> 16 µg/mL
same,MIC90,[12],> 16 µg/mL
same,MIC50,[13],> 16 µg/mL
same,MIC90,[13],> 16 µg/mL
same,MIC50,[14],> 16 µg/mL
same,MIC90,[14],> 16 µg/mL
same,MIC50,[15],> 16 µg/mL
same,MIC90,[15],> 16 µg/mL
same,MIC50,[16],> 16 µg/mL
same,MIC90,[16],> 16 µg/mL
same,MIC50,[17],> 16 µg/mL
same,MIC90,[17],> 16 µg/mL
same,MIC50,[18],> 16 µg/mL
same,MIC90,[18],> 16 µg/mL
same,MIC50,[19],> 16 µg/mL
same,MIC90,[19],> 16 µg/mL
same,MIC50,[20],0.25 µg/mL
same,MIC90,[20],0.5 µg/mL
same,MIC50,[21],0.5 µg/mL
same,MIC90,[21],> 16 µg/mL
same,MIC50,[22],0.25 µg/mL
same,MIC90,[22],1 µg/mL
same,MIC50,[23],0.25 µg/mL
same,MIC90,[23],2 µg/mL
same,MIC50,[24],0.12 µg/mL
same,MIC90,[24],0.5 µg/mL
same,MIC50,[25],0.12 µg/mL
same,MIC90,[25],0.5 µg/mL
same,MIC50,[26],0.12 µg/mL
same,MIC90,[26],0.5 µg/mL
same,MIC50,[27],0.25 µg/mL
same,MIC90,[27],8 µg/mL
same,MIC50,[28],> 16 µg/mL
same,MIC90,[28],> 16 µg/mL
same,MIC50,[29],0.5 µg/mL
same,MIC90,[29],1 µg/mL
same,MIC50,[30],> 16 µg/mL
same,MIC90,[30],> 16 µg/mL
same,MIC50,[31],> 16 µg/mL
same,MIC90,[31],> 16 µg/mL
same,MIC50,[32],> 16 µg/mL
same,MIC90,[32],> 16 µg/mL
same,MIC50,[33],> 16 µg/mL
same,MIC90,[33],> 16 µg/mL
same,MIC50,[34],0.25 µg/mL
same,MIC90,[34],1 µg/mL
same,MIC50,[35],0.25 µg/mL
same,MIC90,[35],1 µg/mL
same,MIC50,[36],> 16 µg/mL
same,MIC90,[36],> 16 µg/mL
same,MIC50,[37],> 16 µg/mL
same,MIC90,[37],> 16 µg/mL
same,MIC50,[38],> 16 µg/mL
same,MIC90,[38],> 16 µg/mL
same,MIC50,[39],> 16 µg/mL
same,MIC90,[39],> 16 µg/mL
same,MIC50,[40],0.25 µg/mL
same,MIC90,[40],1 µg/mL
